The subject of data set [1] is S. pyogenes ATCC700294. Nature of the data set: MIC, microbroth dilution in Mueller-Hinton broth. Format: cell-based. Particulars: Streptococcus pyogenes, ATCC700294, read-out: MIC SPy. In a few lines:
(§1)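 CLSI broth microdilution in cation-adjusted Mueller-Hinton broth. Inocula were grown from MH agar colonies in MH broth, with a final inoculum of 10^5 CFU/ml. Test compound final range was 200–0.2 µg/ml, incubated 37°C for 18–20 h. MIC was the lowest concentration preventing visible growth. Runs were at least duplicate, and the mean MIC was reported.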
On the technique in general: Broth dilution looks for growth in wells or tubes with falling amounts of substance.

Data set [2] has as its system P. vulgaris ATCC 33420. Nature of the data set: MIC, microbroth dilution in Mueller-Hinton broth. The conditions noted are these: Proteus vulgaris, ATCC33420, read-out: MIC PV. Format: cell-based.
Data set [3] has as its system E. coli BW25113. The data set is described as follows: MIC, microbroth dilution in Mueller-Hinton broth. Format: cell-based, Escherichia coli. Particulars: for MIC EC MH+BP/CCCP / MIC EC +: E. coli BW25113; for MIC EC MH+BP/CCCP: MH broth with 30 µg/ml 2,2′-bipyridyl and 50 µg/ml CCCP; for MIC EC +: with clavulanic acid (6µg/ml); for MIC: Escherichia coli.
Data set [4] deals with E. coli BW25113 ΔampC derivative JW4111-2. Format: cell-based, Escherichia coli.
For data set [5], the system named is E. faecalis ATCC33186. Nature of the data set: MIC, microbroth dilution in Mueller-Hinton broth. Format: cell-based. The conditions noted are these: Enterococcus faecalis, ATCC33186, read-out: MIC EF. An outline of the steps: as §1
In data set [6] the test system is S. aureus -ATCC29213 (MSSA). Nature of the data set: MIC, microbroth dilution in Mueller-Hinton broth. Format: cell-based. Particulars: Staphylococcus aureus, read-out: MIC MSSA. An outline of the steps:
as §1

Data set [7] has as its system P. mirabilis ATCC 25933. The data set is described as follows: MIC, microbroth dilution in Mueller-Hinton broth. Format: cell-based. The conditions noted are these: Proteus mirabilis, ATCC25933, read-out: MIC PM.
For data set [8], the system named is S. pneumoniae R6. Nature of the data set: MIC, microbroth dilution in Mueller-Hinton broth. Format: cell-based. Particulars: Streptococcus pneumoniae, R6, read-out: MIC SP. An outline of the steps: as §1
Data set [9] has as its system B. subtilis ATCC23857. The data set is described as follows: MIC, microbroth dilution in Mueller-Hinton broth. Format: cell-based. Particulars: Bacillus subtilis, ATCC23857, read-out: MIC BS. An outline of the steps: as §1
The subject of data set [10] is B. anthracis sterne. The data set is described as follows: microbe, parasite or virus in culture. Format: cell-based. The conditions noted are these: Bacillus anthracis, read-out: MIC BA.
For data set [11], the system named is E. coli BW25113 ΔtolC derivative JW5503-1. The data set is described as follows: MIC, microbroth dilution in Mueller-Hinton broth. Format: cell-based, Escherichia coli. Particulars: for MIC: Escherichia coli.
Data set [12] has as its system S. aureus NRS 70 (MRSA). Nature of the data set: MIC, microbroth dilution in Mueller-Hinton broth. Format: cell-based. The conditions noted are these: Staphylococcus aureus, MRSA|NRS70, read-out: MIC MRSA. In a few lines: as §1
For data set [13], the system named is P. aeruginosa PA01. The data set is described as follows: MIC, microbroth dilution in Mueller-Hinton broth. Format: cell-based, Pseudomonas aeruginosa. Particulars: for MIC PA +: with clavulanic acid (6µg/ml); for MIC: Pseudomonas aeruginosa.
For data set [14] the following is noted: cited from earlier work.

≈ marks a conversion by molar mass, not a printed value. Where two headings read alike, the source gives them in different places.

Consider `CC1(C)S[C@@H]2[C@H](NC(=O)[C@H](N)c3ccccc3)C(=O)N2[C@H]1C(=O)O` [ampicillin, reference compound], for which the MIC in [1] was less than 0.2 µg/mL; in data set [2] it was 100 µg/mL (≈ 286 µM); in [3] (BW25113, read-out: MIC EC, E. coli BW25113, Mueller-Hinton broth (Table 2)) it was 3.13 µg/mL (≈ 8.96 µM); in [5], 3.13 µg/mL (≈ 8.96 µM); in [6], less than 0.2 µg/mL; in data set [7], 3.13 µg/mL (≈ 8.96 µM). Also, the MIC in data set [8] is less than 0.2 µg/mL; in data set [9], less than 0.2 µg/mL; in [10] it was less than 0.2 µg/mL; in [12], 50 µg/mL (≈ 143 µM); in data set [13] (PA01, read-out: MIC PA), more than 200 µg/mL; in data set [13] (PA01, read-out: MIC PA MH) it was more than 200 µg/mL. The MIC in data set [13] (PA01, read-out: MIC PA MH+BP) is more than 200 µg/mL; in data set [13] (PA01, read-out: MIC PA MH+CCCP) it was more than 200 µg/mL; in data set [13] (PA01, read-out: MIC PA −), more than 200 µg/mL. Besides, the “MIC EC MH+BP/CCCP” value in data set [3] came to 0.78 µg/mL (≈ 2.23 µM). Also, the “MIC EC +” value in data set [3] amounted to 1.56 µg/mL. In addition, the “MIC ECΔampC +” value in data set [4] was 1.56 µg/mL. In addition, the “MIC ECΔtolC MH+BP/CCCP” value in [11] ({}) amounted to 0.39 µg/mL (≈ 1.12 µM). In data set [11] ({}), the “MIC ECΔtolC MH+CCCP” value was determined as 1.56 µg/mL (≈ 4.46 µM). For the same compound, the “MIC PA” value in data set [13] (P. aeruginosa PA01, Mueller-Hinton broth (Table 2)) is more than 200 µg/mL. Also, in data set [13] (P. aeruginosa PA01), the “MIC PA +” value came to 100 µg/mL.
Regarding `O=C(N[C@H]1COC(=O)[C@@H](NC(=O)c2cccc(O)c2O)COC(=O)[C@@H](NC(=O)c2cccc(O)c2O)COC1=O)c1cccc(O)c1O` [enterobactin], the pM in data set [14] (E. coli enterobactin, ref [42]) was 35.6.
Turning to `CCN1CCN(C(=O)N[C@@H](C(=O)N[C@@H]2C(=O)N3[C@@H]2SC(C)(C)[C@@H]3C(=O)O)c2ccccc2)C(=O)C1=O` [piperacillin, reference compound], the MIC in [1] was less than 0.2 µg/mL; in data set [2], 1.56 µg/mL (≈ 3.01 µM); in [3] (BW25113, read-out: MIC EC MH+BP), 1.56 µg/mL (≈ 3.01 µM); in [4] (Escherichia coli, BW25113, read-out: MIC ECΔampC −) it was 1.56 µg/mL (≈ 3.01 µM); in data set [5] it was 3.13 µg/mL (≈ 6.05 µM); in [6], less than 0.2 µg/mL. Besides, the MIC in [7] was 0.19 µg/mL (≈ 0.367 µM); in [8] it was less than 0.2 µg/mL; in data set [9], 0.39 µg/mL (≈ 0.754 µM); in data set [10], 0.39 µg/mL (≈ 0.754 µM); in data set [11] (BW25113, read-out: MIC ECΔtolC), 1.56 µg/mL (≈ 3.01 µM); in data set [11] (BW25113, read-out: MIC ECΔtolC MH), 0.09 µg/mL (≈ 0.174 µM). Besides, the MIC was 0.09 µg/mL (≈ 0.174 µM) in data set [11] (BW25113, read-out: MIC ECΔtolC MH+BP); 25 µg/mL (≈ 48.3 µM) in [12]; 3.13 µg/mL (≈ 6.05 µM) in [13] (PA01, read-out: MIC PA MH+CCCP). For the same compound, the “MIC EC MH+BP/CCCP” value in data set [3] was found to be 0.78 µg/mL (≈ 1.51 µM). In addition, in [3], the “MIC EC +” value worked out at 3.13 µg/mL. Also, the “MIC ECΔampC +” value in [4] amounted to 1.56 µg/mL. Further, the “MIC PA MH+BP/CCCP” value in data set [13] (P. aeruginosa PA01, MH broth with 30 µg/ml 2,2′-bipyridyl and 50 µg/ml CCCP) came out at 3.13 µg/mL (≈ 6.05 µM). In addition, the “MIC PA +” value in data set [13] (P. aeruginosa PA01) stood at 3.13 µg/mL.
What is called Kd is the equilibrium constant for the complex coming apart. For the compound `CN1[C@@H]([C@H]2CSC(c3ccccc3O)=N2)SC[C@H]1C(=O)O` [pyochelin], the pM in data set [14] (pyochelin, ref [43], [44]) is 6. Further, the dissociation constant Kd in [14] (read-out: Kd for iron, pyochelin, ref [43], [44]) is 10 µM.
Turning to pyoverdin, in data set [14] (P. aeruginosa pyoverdin, ref [45], [46]), the pM is listed as 27.

These data come from article PMC5116011 (The Journal of antibiotics, 2016).
